Test results published in ChEMBL document CHEMBL2384985 (Bioorg Med Chem Lett, 2013).
Calls of active or inactive are those of the source. The calls are words filed in the database; no cut-off is given here.

Columns and labels:
Embryonic stem cell [1] = assay: Induction of cardiomyogenic activity in human embryonic stem cells assessed as cell growth at 5 uM measured on day 15 by FACS analysis; format: functional, cell-based
Embryonic stem cell [2] = assay: Induction of cardiomyogenic activity in human embryonic stem cells assessed as cardiomyocyte yield at 2 to 5 uM measured on day 15 by FACS analysis; format: functional, cell-based
How it was run: (§1)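 Nkx2.5eGFP/w transgenic hESC line (eGFP driven by cardiac progenitor marker Nkx2.5). Compound present from Day 0, the day of embryoid body formation, to Day 8. On Day 15 EBs were dissociated to single cells for FACS. Nkx2.5 was read as GFP expression, and α-MHC by MF20 primary antibody with FITC-conjugated secondary.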

Embryonic stem cell [3] = assay: (§2) Induction of cardiomyogenic activity in human embryonic stem cells assessed as cardiomyocyte yield at 5 uM measured on day 15 by FACS analysis relative to control; format: functional; how it was run: as §1
Embryonic stem cell [4] = assay: Induction of cardiomyogenic activity in human embryonic stem cells assessed as cardiomyocyte yield at 5 to 15 uM measured on day 15 by FACS analysis; format: functional, cell-based; how it was run: as §1
Embryonic stem cell [5] = assay: Induction of cardiomyogenic activity in human embryonic stem cells assessed as cardiomyocyte yield at 1 to 5 uM measured on day 15 by FACS analysis; format: functional, cell-based; how it was run: as §1
Embryonic stem cell [6] = assay: Induction of cardiomyogenic activity in human embryonic stem cells assessed as cardiomyocyte yield at 5 to 100 uM measured on day 15 by FACS analysis; format: functional, cell-based; how it was run: as §1
[7] = Reduction of cardiomyogenic activity in human embryonic stem cells assessed as cardiomyocyte yield at 5 uM measured on day 15 by FACS analysis relative to control; format: functional, Embryonic stem cell; how it was run: as §1
[8] = as §2; format: functional, Embryonic stem cell; how it was run: as §1

## C[S+]([O-])c1ccc(-c2nc(-c3ccc(F)cc3)c(-c3ccncc3)[nH]2)cc1 (stereo not given)
Embryonic stem cell [1]
  Activity: Active

## Cc1cccc(-c2nc(-c3ccc(O)cc3)[nH]c2-c2ccncc2)c1
Embryonic stem cell [2]
  Activity: inactive

## Cc1cccc(-c2nc(-c3ccc([S+](C)[O-])cc3)[nH]c2C2=CCOCC2)c1 (stereo not given)
Embryonic stem cell [3]
  Activity: Active
Embryonic stem cell [4]
  Activity: inactive

## Cc1cccc(-c2nc(-c3c(F)cccc3F)[nH]c2-c2ccncc2)c1
Embryonic stem cell [5]
  Activity: inactive

## Cc1cccc(-c2nc(-c3ccccc3F)[nH]c2-c2ccncc2)c1
Embryonic stem cell [5]
  Activity: inactive

## C[S+]([O-])c1ccc(-c2nc(-c3ccc(F)cc3)c(C3=CCOCC3)[nH]2)cc1 (stereo not given)
Embryonic stem cell [6]
  Activity: inactive
[7]
  Ratio: 2

## Cc1cccc(-c2nc(-c3ccc([S+](C)[O-])cc3)[nH]c2-c2ccncc2)c1 (stereo not given)
[8]
  Ratio: 5
Embryonic stem cell [1]
  Activity: Active
